PMC3419923 (The EMBO Journal, 2012)

System: PepTSt
Test: Kinetics of proton-driven glycylsarcosine uptake in PepTSt proteoliposomes
Assay type: biochemical, Streptococcus thermophilus
Conditions: proton-driven proteoliposome uptake, pH 6.5
Summary of the method: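 PepTSt proteoliposomes (1:40 protein:lipid, extruded 400 nm) loaded with 20 mM KPi pH 6.50, 100 mM K acetate, 2 mM MgSO4. Diluted 1:50 into 20 mM NaPIPES […], 2 mM MgSO4, 10 μM valinomycin, giving an inside-negative potential that drives H+/peptide uptake. 3H peptide added at varying concentrations, 25°C. Quenched with ice-cold LiCl, filtered, counted, and converted to molar amounts via standard curves.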

glycylsarcosine
maximal rate of uptake, Vmax: 631 nmol min^−1 mg^−1 PepTSt
